Data set [1] addresses T1, Organic anion transporter 3 (Homo sapiens, UniProt Q8TCC7).
T1 sequence (Q8TCC7 whole entry): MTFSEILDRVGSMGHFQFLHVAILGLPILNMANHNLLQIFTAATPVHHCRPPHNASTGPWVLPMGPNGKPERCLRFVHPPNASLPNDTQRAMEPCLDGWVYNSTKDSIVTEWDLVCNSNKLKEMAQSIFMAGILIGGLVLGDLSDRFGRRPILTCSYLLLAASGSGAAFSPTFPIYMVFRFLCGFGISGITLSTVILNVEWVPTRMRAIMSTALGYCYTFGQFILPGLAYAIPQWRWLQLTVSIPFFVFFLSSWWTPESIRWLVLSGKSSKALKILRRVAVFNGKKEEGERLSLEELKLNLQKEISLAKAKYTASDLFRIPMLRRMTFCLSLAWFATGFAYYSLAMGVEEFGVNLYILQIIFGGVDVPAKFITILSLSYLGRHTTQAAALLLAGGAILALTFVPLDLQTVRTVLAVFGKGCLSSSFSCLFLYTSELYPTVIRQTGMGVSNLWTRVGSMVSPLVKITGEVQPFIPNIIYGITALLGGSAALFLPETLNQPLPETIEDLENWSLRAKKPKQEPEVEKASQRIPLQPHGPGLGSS
Description: Inhibition of OAT3 (unknown origin) expressed in HEK293 cells assessed as reduction in 6-CF uptake measured after 5 mins by fluorescence assay. The class given is cell-based. The note with it: for inhibition (INH): human, hek293, 5 min. The gist of the method: (§1)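 Uptake of 4 μM 6-CF measured over 5 min in stable OAT1- or OAT3-HEK293 cells, in pH 7.2 Hepes buffer at 37 °C with serial dilutions of compound. Lysate fluorescence (485/528 nm) normalized to protein, triplicate. IC50 obtained by nonlinear regression, reported as mean ± SEM.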

Data set [2] concerns the target T2, Solute carrier family 22 member 6 (Homo sapiens, UniProt Q4U2R8).
T2 sequence (Q4U2R8 whole entry): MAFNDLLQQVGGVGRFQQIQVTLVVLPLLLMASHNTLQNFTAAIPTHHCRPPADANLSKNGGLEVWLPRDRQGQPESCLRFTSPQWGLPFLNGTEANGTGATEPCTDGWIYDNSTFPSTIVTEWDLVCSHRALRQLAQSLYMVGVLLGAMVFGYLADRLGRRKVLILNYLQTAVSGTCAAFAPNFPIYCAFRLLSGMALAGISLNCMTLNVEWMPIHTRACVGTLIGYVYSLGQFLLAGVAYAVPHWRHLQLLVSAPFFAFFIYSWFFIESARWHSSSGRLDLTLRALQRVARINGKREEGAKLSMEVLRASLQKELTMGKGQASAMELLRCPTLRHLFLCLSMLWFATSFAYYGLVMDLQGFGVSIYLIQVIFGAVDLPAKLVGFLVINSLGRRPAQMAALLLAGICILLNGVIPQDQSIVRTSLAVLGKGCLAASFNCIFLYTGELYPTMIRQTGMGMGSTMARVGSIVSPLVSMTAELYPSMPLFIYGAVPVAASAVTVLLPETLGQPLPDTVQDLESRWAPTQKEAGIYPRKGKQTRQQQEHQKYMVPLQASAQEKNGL
The data set can be described thus: Inhibition of OAT1 (unknown origin) expressed in HEK293 cells assessed as reduction in 6-CF uptake measured after 5 mins by fluorescence assay. The class given is cell-based. The note with it: for inhibition (INH): human, hek293, 5 min. In short, it runs like this:
as §1

In the next data set the target is T3, OAT3 (Homo sapiens, UniProt Q8TCC7).
T3 sequence (Q8TCC7 whole entry): T1 sequence (Q8TCC7 whole entry)
Description: Inhibition of OAT3 (unknown origin) expressed in HEK293 cells assessed as reduction in 6-CF uptake at 50 uM measured after 5 mins by fluorescence assay relative to control. The class given is cell-based. The following applies: HEK293 cells expressing OAT3, probe 6-CF. In short, it runs like this: (§2)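 Transfected HEK293 cells stably expressing OAT1 or OAT3, maintained under hygromycin B selection, were seeded on poly-D-lysine plates and grown 24 h. Cells preincubated 5 min at 37 °C in Hepes uptake buffer (pH 7.2), then exposed 5 min to 4 μM 6-CF with compound at 50 μM. Ice-cold stop, PBS wash, Triton lysis. Fluorescence read at 485/528 nm, normalized to BCA protein, in triplicate.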

The target of a further data set is T4, OAT1 (SLC22A6) (Homo sapiens, UniProt Q4U2R8).
T4 sequence (Q4U2R8 whole entry): T2 sequence (Q4U2R8 whole entry)
The data set can be described thus: Inhibition of OAT1 (unknown origin) expressed in HEK293 cells assessed as reduction in 6-CF uptake at 50 uM measured after 5 mins by fluorescence assay relative to control. The following applies: HEK293 cells expressing OAT1, probe 6-CF. The class given is cell-based. The gist of the method: as §2

A short description of data set [3]: Toxicity in Wistar rat at 10 mg/kg, po administered via gavage. The note with it: in vivo. The class given is organism-based. In short, it runs like this:
(§3)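 Preliminary test in fasted rats: single oral gavage dose in 40% PEG-400, observed for toxic response.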

For data set [4], the system named is Rattus norvegicus. The data set can be described thus: In vivo inhibition of OAT1 and OAT3 in Wistar rat assesed as increase in furosemide AUC (0 to t) at 10 mg/kg, po administered via gavage pretreated for 5 mins followed by furosemide addition and measured within 10 mins by HPLC analysis. The class given is functional. Also noted: scale not given: the % may be the effect or the level left. The note with it: in the assay text read “at 20 mg/kg” for “at 10 mg/kg”. In short, it runs like this: (§4)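 Rats (5 per group) fasted 12 h, then pretreated by oral gavage with test agent in 40% PEG-400 or vehicle. After 5 min, furosemide 10 mg/kg in saline given by tail vein injection. Orbital sinus blood taken at 2–120 min. Plasma extracted with MeCN containing warfarin internal standard. Furosemide quantified by C18 HPLC with UV detection at 280 nm. AUC0−t calculated.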

A short description of data set [5]: Toxicity in Wistar rat at 20 mg/kg, po administered via gavage. The class given is organism-based. The note with it: in vivo. In short, it runs like this:
as §3

Data set [6] relates to Rattus norvegicus. Description: In vivo inhibition of OAT1 and OAT3 in Wistar rat assesed as increase in furosemide AUC (0 to t) at 20 mg/kg, po administered via gavage pretreated for 5 mins followed by furosemide addition and measured within 90 mins by HPLC analysis. The class given is functional. The arrangement: scale not given: the % may be the effect or the level left. The gist of the method: as §4

Data set [7] has as its system Rattus norvegicus. Description: In vivo inhibition of OAT1 and OAT3 in Wistar rat assesed as increase in furosemide AUC (0 to t) at 20 mg/kg, po administered via gavage pretreated for 5 mins followed by furosemide addition and measured within 10 mins by HPLC analysis. The class given is functional. Also noted: scale not given: the % may be the effect or the level left. In short, it runs like this:
as §4

The test system of data set [8] is Rattus norvegicus. The data set can be described thus: In vivo inhibition of OAT1 and OAT3 in Wistar rat assesed as increase in furosemide AUC (0 to t) at 10 mg/kg, po administered via gavage pretreated for 5 mins followed by furosemide addition and measured within 30 mins by HPLC analysis. The class given is functional. Also noted: scale not given: the % may be the effect or the level left. The note with it: in the assay text read “at 20 mg/kg” for “at 10 mg/kg”. The gist of the method:
as §4

The subject of data set [9] is Rattus norvegicus. Description: In vivo inhibition of OAT1 and OAT3 in Wistar rat assesed as increase in furosemide AUC (0 to t) at 20 mg/kg, po administered via gavage pretreated for 5 mins followed by furosemide addition and measured within 30 mins by HPLC analysis. The class given is functional. The arrangement: scale not given: the % may be the effect or the level left. In short, it runs like this:
as §4

The test system of data set [10] is Rattus norvegicus. Description: In vivo inhibition of OAT1 and OAT3 in Wistar rat assesed as increase in furosemide AUC (0 to t) at 10 mg/kg, po administered via gavage pretreated for 5 mins followed by furosemide addition and measured within 90 mins by HPLC analysis. The class given is functional. Also noted: scale not given: the % may be the effect or the level left. In short, it runs like this:
as §4

Broadly, the IC50 is the concentration at which inhibition is half-maximal. For orientation: inhibition means the percentage by which the read-out fell short of the control. Take `C=Cc1cc(O)cc2c1-c1ccc(O)c(C)c1CC2` [EFFUSOL]: the IC50 in data set [1] came to 22.7 µM; in [2] it was 23.3 µM. Also, the inhibition at 5 min, 50 µM on OAT3 and at OAT1 (SLC22A6) was more than 50% each time.

Turning to `C=Cc1c(C(=O)O)ccc2c1CCc1c-2ccc(O)c1C`, the figures for the IC50 in [1] and in data set [2] were 1.1 µM and 18.3 µM, respectively. In data set [1], the “inhibition (INH)” value was “Dose-dependent effect”. Also, the inhibition at 5 min, 50 µM at OAT3 and on OAT1 (SLC22A6) was more than 50% in each case.

Consider `C=Cc1c(C)c(O)cc2c1-c1ccc(O)c(C)c1CC2`, for which, in [1], the IC50 was found to be 6.5 µM and the “inhibition (INH)” value is given as “Dose-dependent effect”. For the same compound, the inhibition at 5 min, 50 µM on OAT3 was more than 50%. In addition, on OAT1 (SLC22A6), the inhibition at 5 min, 50 µM is less than 50%.

As for `C=Cc1cc(C(=O)O)cc2c1-c1ccc(O)c(C)c1CC2`, the IC50 turned out to be 1.1 µM in data set [1] and 4.4 µM in [2]. Further, the “inhibition (INH)” value in data set [1] and in data set [2] was “Dose-dependent effect” throughout. Further, the inhibition at 5 min, 50 µM on OAT3 and at OAT1 (SLC22A6) was more than 50% throughout.

Take `CCCN(CCC)S(=O)(=O)c1ccc(C(=O)O)cc1` [PROBENECID]: the Activity result in data set [3] is given as “Non-Toxic”.

Consider `C=Cc1cc(C(=O)O)cc2c1CCc1c-2ccc(O)c1C`, for which, in data set [1], the IC50 amounted to 2.8 µM and the “inhibition (INH)” value is given as “Dose-dependent effect”. The inhibition at 5 min, 50 µM at OAT3 was more than 50%. On OAT1 (SLC22A6), the inhibition at 5 min, 50 µM is less than 50%.

As to `COc1cc(C(=O)c2ccc(O)c(OC)c2)ccc1O`, the 50% inhibitory concentration (IC50) came out at 2.3 µM in data set [1] and 3.5 µM in data set [2]. Besides, the “inhibition (INH)” value in data set [1] and in data set [2] was “Dose-dependent effect” each time. The inhibition at 5 min, 50 µM on OAT3 and on OAT1 (SLC22A6) was more than 50% each time.

With `COC(C)c1cc(O)cc2c1-c1ccc(O)c(C)c1CC2` (racemic), the IC50 in [1] worked out at 8.3 µM; in data set [2], 43.1 µM. Moreover, the “inhibition (INH)” value in data set [1] was “Dose-dependent effect”. Further, the inhibition at 5 min, 50 µM on OAT3 and at OAT1 (SLC22A6) was more than 50% each time.

Consider `C=Cc1cc2c(cc1C(=O)O)CCc1c-2ccc(O)c1C`, for which the Activity was 70% in the data set with Rattus norvegicus [4]; “Non-Toxic” in data set [5]; 66% in the data set on Rattus norvegicus [6]; 70% with Rattus norvegicus [7]; 62% in the data set on Rattus norvegicus [8]; 62% in the data set on Rattus norvegicus [9]. For the same compound, in the data set with Rattus norvegicus [10], the Activity was determined as 66%. Further, the figures for the IC50 in [1] and in data set [2] were 1.3 µM and 8.4 µM, respectively. The “inhibition (INH)” value in [1] and in [2] was “Dose-dependent effect” each time. The inhibition at 5 min, 50 µM at OAT3 and on OAT1 (SLC22A6) was more than 50% throughout.
